For experiment [1], the target named is T1, Aurora kinase A (Homo sapiens, UniProt O14965).
T1 sequence (O14965 whole entry): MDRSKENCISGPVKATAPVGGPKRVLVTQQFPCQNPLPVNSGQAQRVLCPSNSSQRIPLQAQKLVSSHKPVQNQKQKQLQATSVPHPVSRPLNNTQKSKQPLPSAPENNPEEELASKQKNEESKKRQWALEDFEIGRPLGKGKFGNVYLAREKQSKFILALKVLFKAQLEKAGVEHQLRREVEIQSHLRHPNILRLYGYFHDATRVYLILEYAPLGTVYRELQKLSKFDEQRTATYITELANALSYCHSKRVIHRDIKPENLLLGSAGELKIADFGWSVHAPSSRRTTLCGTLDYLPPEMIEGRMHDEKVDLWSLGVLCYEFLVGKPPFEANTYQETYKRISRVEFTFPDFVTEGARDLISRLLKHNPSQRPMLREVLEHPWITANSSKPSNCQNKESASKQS
In words: Inhibition of GST-tagged human recombinant Aurora A kinase domain (123 to 401 residues) expressed in Sf9 cells after 120 mins by kinase-glo luminescence assay.

In experiment [2] the target is T2, Aurora kinase B (Homo sapiens, UniProt Q96GD4). The experiment in a line: Inhibition of human recombinant full length Aurora-B (1 to 344 residues) expressed in Sf9 cells after 90 mins by kinase-glo luminescence assay.
The target of experiment [3] is T1, Aurora kinase A. The experiment in a line: Inhibition of Aurora-A autophosphorylation at Thr288 in human HCT116 cells after 1 hr by Western blot analysis. The class given is cell-based. An outline of the steps: (§1)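 HCT116 cells arrested in mitosis with 200 nM nocodazole for 24 h, then exposed to compound for 1 h over 9 concentrations. Lysed in Laemmli buffer, SDS-PAGE, PVDF immunoblot for phospho-Aurora-A Thr288 / Aurora-B Thr232 with HRP secondary and chemiluminescence. IC50 derived from blot profiles.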

In another experiment the test system is HCT-116. In words: Cytotoxicity against human HCT116 cells. It is filed as functional, cell-based.
Experiment [4] concerns the target T2, Aurora kinase B. In words: Inhibition of Aurora-B autophosphorylation at Thr232 in human HCT116 cells after 1 hr by Western blot analysis. It is filed as cell-based. The method in brief: as §1
A general note: Immunoblotting shows a protein as a band on a membrane.

The test system of experiment [5] is HeLa. In words: Decrease in mitotic index in human HeLa cells after 10 to 12 hrs post thymidine block by pHH3Ser10/Hoechst33342 staining-based immunofluorescence analysis. It is filed as functional, cell-based. An outline of the steps:
(§2)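 HeLa cells synchronized by thymidine block, released and treated with compound, fixed at set times (4% paraformaldehyde, 30 min), permeabilized with 0.1% Triton X-100, blocked in 1% BSA. Stained with anti-pHH3Ser10 (1:500, 1.5 h, RT) and Alexa-594 secondary, Hoechst 33342 counterstain. Mitotic index is the percentage of pHH3Ser10-positive cells among about 2000-3000 cells per condition.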

For a further experiment, the system named is Detroit 551. In words: Cytotoxicity against human Detroit 551 cells. The class given is cell-based.
The test system of experiment [6] is HeLa. The experiment in a line: Increase in mitotic index in human HeLa cells after 10 to 12 hrs post thymidine block by pHH3Ser10/Hoechst33342 staining-based immunofluorescence analysis. The class given is functional, cell-based. An outline of the steps:
as §2

Structures are written as SMILES. Calls of active or inactive are those of the source. The calls are words filed in the database; no cut-off is given here. Bounds are passed on as bounds.

The term IC50 denotes the concentration at which inhibition is half-maximal.

T2 sequence (Q96GD4 whole entry, the tested form may be a part): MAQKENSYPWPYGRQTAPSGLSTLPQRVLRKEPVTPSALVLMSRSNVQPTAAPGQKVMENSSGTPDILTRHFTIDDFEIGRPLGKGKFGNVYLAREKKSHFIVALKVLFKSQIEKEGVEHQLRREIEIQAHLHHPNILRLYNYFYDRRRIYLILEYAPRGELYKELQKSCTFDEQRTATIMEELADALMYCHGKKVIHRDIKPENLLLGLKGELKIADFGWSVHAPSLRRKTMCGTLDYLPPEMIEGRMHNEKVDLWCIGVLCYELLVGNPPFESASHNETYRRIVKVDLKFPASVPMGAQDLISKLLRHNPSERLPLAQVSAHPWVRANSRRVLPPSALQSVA

As to `O=C(Nc1ccc(CCNc2ncnc3oc(-c4ccccc4)c(Cl)c23)cc1)Nc1cccc(CN2CCC(O)CC2)c1`, the IC50 at Aurora kinase A [1] came to 67.8 nM; on Aurora kinase B [2] it was 83.6 nM.

`CC(C)Cc1ccc(NC(=O)Nc2ccc(CCNc3ncnc4oc(-c5ccccc5)c(Cl)c34)cc2)cc1`: the concentration for half-maximal inhibition (IC50) at Aurora kinase A [1] and at Aurora kinase B [2] was more than 1000 nM each time.

Consider `CC(C)c1ccccc1NC(=O)Nc1ccc(CCNc2ncnc3oc(-c4ccccc4)c(Cl)c23)cc1`, for which the IC50 is 525 nM at Aurora kinase A [1] and 336 nM at Aurora kinase B [2].

For the compound `Cc1cccc(NC(=O)Nc2ccc(CCNc3ncnc4oc(-c5ccccc5)c(Cl)c34)cc2)c1`, the IC50 at Aurora kinase A [1] is 52.6 nM; at Aurora kinase B [2], 74.9 nM.

Regarding `O=C(Nc1ccc(CCNc2ncnc3oc(-c4ccccc4)c(Cl)c23)cc1)Nc1ccccc1CN1CCCCC1`, the 50% inhibitory concentration (IC50) at Aurora kinase A [1] worked out at 198 nM; on Aurora kinase B [2] it was 122 nM.

As for `O=C(Nc1ccc(CCNc2ncnc3oc(-c4ccccc4)c(Cl)c23)cc1)Nc1ccccc1CN1CCC(O)CC1`, the IC50 on Aurora kinase A [3] came to 1510 nM; with HCT-116, 310 nM; on Aurora kinase A [1], 228 nM; at Aurora kinase B [4], 133 nM; at Aurora kinase B [2], 78.9 nM; with Detroit 551 it was 3500 nM. In addition, in the experiment with HeLa [5], the result was Active.

As for `CCc1cccc(NC(=O)Nc2ccc(CCNc3ncnc4oc(-c5ccccc5)c(Cl)c34)cc2)c1`, the IC50 at Aurora kinase A [1] came out at 66.3 nM; at Aurora kinase B [2], 86.1 nM.

For the compound `CC(C)c1ccc(NC(=O)Nc2ccc(CCNc3ncnc4oc(-c5ccccc5)c(Cl)c34)cc2)cc1`, the half-inhibitory concentration (IC50) on Aurora kinase A [1] and at Aurora kinase B [2] was more than 1000 nM throughout.

In the case of `CCN(CC)Cc1ccccc1NC(=O)Nc1ccc(CCNc2ncnc3oc(-c4ccccc4)c(Cl)c23)cc1`, the concentration for half-maximal inhibition (IC50) on Aurora kinase A [1] turned out to be 462 nM; at Aurora kinase B [2] it was 526 nM.

Consider `CN(C)Cc1ccccc1NC(=O)Nc1ccc(CCNc2ncnc3oc(-c4ccccc4)c(Cl)c23)cc1`, for which the IC50 at Aurora kinase A [3] was 73.4 nM; with HCT-116 it was 70 nM; on Aurora kinase B [4] it was 23.7 nM; with Detroit 551 it was 3100 nM. Also, the outcome in the experiment on HeLa [5] was Active.

On to `Cc1ccc(NC(=O)Nc2ccc(CCNc3ncnc4oc(-c5ccccc5)c(Cl)c34)cc2)cc1`, for which the concentration for half-maximal inhibition (IC50) was determined as 55.5 nM at Aurora kinase A [1] and 73.3 nM at Aurora kinase B [2].

For the compound `CCN(CC)Cc1cccc(NC(=O)Nc2ccc(CCNc3ncnc4oc(-c5ccccc5)c(Cl)c34)cc2)c1`, the IC50 at Aurora kinase A [1] was determined as 21.5 nM; on Aurora kinase B [2], 121 nM.

Take `CC(C)Cc1cccc(NC(=O)Nc2ccc(CCNc3ncnc4oc(-c5ccccc5)c(Cl)c34)cc2)c1`: the IC50 on Aurora kinase A [1] is 247 nM; on Aurora kinase B [2], more than 1000 nM.

With `O=C(Nc1ccccc1)Nc1ccc(CCNc2ncnc3oc(-c4ccccc4)c(Cl)c23)cc1`, the IC50 against Aurora kinase A [3] is 390 nM; in the experiment on HCT-116, 153 nM; on Aurora kinase A [1] it was 52 nM; at Aurora kinase B [4], 191 nM; at Aurora kinase B [2] it was 66.3 nM; in the experiment on Detroit 551, 7300 nM. Further, in the experiment on HeLa [6], the outcome was Active.

Turning to `Cc1ccccc1NC(=O)Nc1ccc(CCNc2ncnc3oc(-c4ccccc4)c(Cl)c23)cc1`, the IC50 worked out at 83.2 nM on Aurora kinase A [1] and 60.2 nM on Aurora kinase B [2].

For the compound `O=C(Nc1ccc(CCNc2ncnc3oc(-c4ccccc4)c(Cl)c23)cc1)Nc1ccc(CN2CCC(O)CC2)cc1`, the IC50 stood at 150 nM on Aurora kinase A [1] and 353 nM at Aurora kinase B [2].

As to `CN(C)Cc1ccc(NC(=O)Nc2ccc(CCNc3ncnc4oc(-c5ccccc5)c(Cl)c34)cc2)cc1`, the concentration for half-maximal inhibition (IC50) turned out to be 98.3 nM on Aurora kinase A [1] and 455 nM at Aurora kinase B [2].

Regarding `CN(C)Cc1cccc(NC(=O)Nc2ccc(CCNc3ncnc4oc(-c5ccccc5)c(Cl)c34)cc2)c1`, the concentration for half-maximal inhibition (IC50) is 59.9 nM at Aurora kinase A [3]; 578 nM with HCT-116; 20 nM at Aurora kinase A [1]; more than 10000 nM against Aurora kinase B [4]; 199 nM at Aurora kinase B [2]; 5000 nM with Detroit 551. Moreover, the result in the experiment on HeLa [6] was Active.

Consider `CC(C)c1cccc(NC(=O)Nc2ccc(CCNc3ncnc4oc(-c5ccccc5)c(Cl)c34)cc2)c1`, for which the IC50 on Aurora kinase A [1] was 233 nM; on Aurora kinase B [2] it was 657 nM.

For the compound `CCc1ccccc1NC(=O)Nc1ccc(CCNc2ncnc3oc(-c4ccccc4)c(Cl)c23)cc1`, the IC50 at Aurora kinase A [1] came to 178 nM; on Aurora kinase B [2] it was 66.2 nM.

Take `O=C(Nc1ccc(CCNc2ncnc3oc(-c4ccccc4)c(Cl)c23)cc1)Nc1cccc(CN2CCCCC2)c1`: the half-inhibitory concentration (IC50) at Aurora kinase A [1] came to 90.2 nM; on Aurora kinase B [2], 102 nM.

For `CCc1ccc(NC(=O)Nc2ccc(CCNc3ncnc4oc(-c5ccccc5)c(Cl)c34)cc2)cc1`, the results for the half-inhibitory concentration (IC50) at Aurora kinase A [1] and on Aurora kinase B [2] were 139 nM and 443 nM, respectively.

In the case of `CCN(C)Cc1cccc(NC(=O)Nc2ccc(CCNc3ncnc4oc(-c5ccccc5)c(Cl)c34)cc2)c1`, the half-maximal inhibitory concentration (IC50) is 132 nM against Aurora kinase A [3]; 342 nM with HCT-116; 9 nM at Aurora kinase A [1]; more than 10000 nM against Aurora kinase B [4]; 140 nM on Aurora kinase B [2]; 9700 nM in the experiment with Detroit 551.

`O=C(Nc1ccc(CCNc2ncnc3oc(-c4ccccc4)c(Cl)c23)cc1)Nc1ccc(CN2CCCCC2)cc1`: the 50% inhibitory concentration (IC50) on Aurora kinase A [1] worked out at 451 nM; on Aurora kinase B [2] it was 976 nM.

On to `CC(C)Cc1ccccc1NC(=O)Nc1ccc(CCNc2ncnc3oc(-c4ccccc4)c(Cl)c23)cc1`, for which the IC50 at Aurora kinase A [1] is more than 1000 nM; at Aurora kinase B [2], 700 nM.

With `CCN(CC)Cc1ccc(NC(=O)Nc2ccc(CCNc3ncnc4oc(-c5ccccc5)c(Cl)c34)cc2)cc1`, the figures for the concentration for half-maximal inhibition (IC50) at Aurora kinase A [1] and on Aurora kinase B [2] were 232 nM and 835 nM, respectively.

(Values after ChEMBL document CHEMBL4152212, “Design and synthesis of BPR1K653 derivatives targeting the back pocket of Aurora kinases for selective isoform inhibition” (Eur J Med Chem, 2018).)
